Entries after “also recorded” stand apart in the source; their conditions may differ. Read-outs that look alike come from different tables or passages of the source.
Key:
TNFR1 [1] = biological target: T1, TNFR1 (Homo sapiens, UniProt P19438); assay: SPR-based binding assay, immobilized TNFR1; conditions: read-out: Kd for TNFR1, 4 to 256 μM, steady-state affinity model
T1 sequence (P19438 30-455): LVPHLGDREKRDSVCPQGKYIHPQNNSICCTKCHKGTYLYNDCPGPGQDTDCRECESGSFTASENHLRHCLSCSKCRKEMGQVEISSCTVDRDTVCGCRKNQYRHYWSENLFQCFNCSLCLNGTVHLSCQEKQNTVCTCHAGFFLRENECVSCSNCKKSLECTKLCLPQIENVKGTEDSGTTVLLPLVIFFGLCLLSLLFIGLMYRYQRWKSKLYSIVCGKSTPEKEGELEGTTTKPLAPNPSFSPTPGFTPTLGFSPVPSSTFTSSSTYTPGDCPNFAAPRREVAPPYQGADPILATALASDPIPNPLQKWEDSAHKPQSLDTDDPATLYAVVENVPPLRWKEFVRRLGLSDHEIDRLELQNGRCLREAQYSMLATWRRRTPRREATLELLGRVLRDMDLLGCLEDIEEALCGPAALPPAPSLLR
How it was run: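 Human TNFR1 in 10 mM sodium acetate, pH 5.5, amine-coupled to a CM5 chip. Single-concentration screen at 50 μM in PBS with 5% DMSO, 120 s injection at 30 μL/min. For affinity, 4–256 μM in the same buffer was passed over reference and active channels at 30 μL/min, with 120 s association and 120 s dissociation. Kd from a steady-state affinity fit.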

L929 cells = assay: TNF-α-induced L929 cytotoxicity; assay type: cell-based; conditions: 25–200 μM, 10 ng/mL TNF-α and 1 μg/mL actinomycin D, 18 h
How it was run: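 L929 cells seeded at 2.0 × 10⁴ cells/well and cultured overnight. Test compound (25–200 μM) was premixed with 10 ng/mL TNF-α plus 1 μg/mL actinomycin D, then added for 18 h. Viability was read by microscopy and CCK-8 (OD 450 nm). %I = (OD AMD+TNF+compound − OD AMD+TNF)/(OD AMD − OD AMD+TNF) × 100. Three independent experiments in triplicate, mean ± SEM.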

TNF-α [2] = biological target: TNF-α (Homo sapiens, UniProt P01375); assay: SPR-based binding assay, immobilized TNF-α; conditions: read-out: Kd (μM) TNF-α, 2–128 μM, PBS with 5% DMSO
Chain of TNF-α (Homo sapiens, UniProt P01375) (P01375 77-233 limits assumed): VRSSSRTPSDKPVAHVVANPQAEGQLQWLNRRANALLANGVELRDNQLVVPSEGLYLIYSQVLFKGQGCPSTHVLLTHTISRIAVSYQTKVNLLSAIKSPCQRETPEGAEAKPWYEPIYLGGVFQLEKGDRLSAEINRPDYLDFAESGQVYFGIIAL
How it was run: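 Human TNF-α at 50 μg/mL in 10 mM sodium acetate, pH 5.0, amine-coupled to a CM5 chip. Hits were screened at 50 μM in PBS running buffer with 5% DMSO. A 2–128 μM concentration series was injected for 120 s, with 120 s dissociation. Kd came from fitting the sensorgrams in evaluation software. Representative of three independent experiments.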

TNF-α [3] = conditions: read-out: Kd TNF-α; cited from earlier work
TNFR1 [4] = conditions: cited from earlier work

Kd (TNF-α [2]) [µM] | Compound | Inhibition of TNF-α-mediated cytotoxicity on L929 cells (in words) (L929 cells) | also measured
11 | O=c1c(N=Nc2nc3ccccc3s2)c(-c2ccccc2)[nH]n1-c1ccc([N+](=O)[O-])cc1 [Compound T1] | dose-dependent inhibition; also recorded: activities similar to that of C87 | –
58 | O=C1Nc2c(S(=O)(=O)Nc3ccccc3)cc(S(=O)(=O)Nc3ccccc3)c3cccc1c23 [Compound T2] | no activity | –
113 | O=C(O)CCC(=O)Nc1sc2c(c1C(=O)Nc1cccc3ccccc13)CCCC2 [Compound T4] | no activity | –

The next lines start with the compound.

Compound | Kd (TNF-α [2]) [µM] | Inhibition of TNF-α-mediated cytotoxicity on L929 cells (in words) (L929 cells) | also measured
O=C(NCc1ccc2c(c1)OCO2)C1CCCN(c2ncnc3nc[nH]c23)C1 (centres unmarked) [Compound R1] | – | dose-dependent inhibition; also recorded: activities similar to that of C87 | Kd (TNFR1 [1]): 16 µM
Cc1cc2occ(CN(C)CCN(C)Cc3cn(-c4cccc(C(F)(F)F)c4)c4ccccc34)c(=O)c2cc1C [SPD-304] | – | – | Kd (TNF-α [3]): 5.36 µM
TNF-α | – | – | Kd (TNFR1 [4]; read-out: Kd for binding of TNF-α to TNFR1): 0.00176 µM
physcion-8-O-β-D-monoglucoside [reference compound] | – | – | Kd (TNFR1 [4]; read-out: Kd TNFR1): 0.376 µM

Reference: paper PMC6732210 (Journal of chemical information and modeling, 2017)
